Reference: ChEMBL document CHEMBL1649562, “Emergence of high levels of extended-spectrum-beta-lactamase-producing gram-negative bacilli in the Asia-Pacific region: data from the Study for Monitoring Antimicrobial Resistance Trends (SMART) program, 2007” (2009)
The source made the active and inactive calls.

tested on: Enterobacter cloacae; assay: Antimicrobial activity against Enterobacter cloacae assessed as percent susceptible isolates by CLSI method in presence of beta-lactamase inhibitor tazobactem; format: functional
Outline: (§1)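 Site laboratories identified isolates by their local methods. MICs were read from dehydrated broth microdilution panels, the same panel at all sites, following CLSI procedure. Susceptibility was categorized by CLSI interpretive criteria. QC ran daily at each site with E. coli ATCC 25922, K. pneumoniae ATCC 700603 and P. aeruginosa ATCC 27853.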

SMILES	Activity
CCN1CCN(C(=O)N[C@@H](C(=O)N[C@@H]2C(=O)N3[C@@H]2SC(C)(C)[C@@H]3C(=O)O)c2ccccc2)C(=O)C1=O [PIPERACILLIN]	71%

tested on: Proteus mirabilis; assay: Antimicrobial activity against Proteus mirabilis assessed as percent susceptible isolates by CLSI method in presence of beta-lactamase inhibitor Sulbactam; format: functional; outline: as §1

SMILES	Activity
CC1(C)S[C@@H]2[C@H](NC(=O)[C@H](N)c3ccccc3)C(=O)N2[C@H]1C(=O)O [AMPICILLIN]	72%

tested on: Pseudomonas aeruginosa; assay: Antimicrobial activity against Pseudomonas aeruginosa assessed as percent susceptible isolates by CLSI method in presence of beta-lactamase inhibitor tazobactem; format: functional; outline: as §1

SMILES	Activity
CCN1CCN(C(=O)N[C@@H](C(=O)N[C@@H]2C(=O)N3[C@@H]2SC(C)(C)[C@@H]3C(=O)O)c2ccccc2)C(=O)C1=O [PIPERACILLIN]	81%

tested on: Klebsiella oxytoca; assay: Antimicrobial activity against extended spectrum beta-lactamase-expressing Klebsiella oxytoca assessed as percent susceptible isolates by CLSI method in presence of beta-lactamase inhibitor Sulbactam; format: functional
Outline: (§2)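 ESBL status was assigned when the ceftazidime or cefotaxime MIC fell at least eightfold (three doubling dilutions) with clavulanic acid, compared with the drug alone. Isolates were identified locally at each site. MICs came from uniform dehydrated broth microdilution panels under CLSI procedure, with susceptibility by CLSI criteria. Daily QC used E. coli ATCC 25922, K. pneumoniae ATCC 700603 (ESBL-positive) and P. aeruginosa ATCC 27853.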

SMILES	Activity
CC1(C)S[C@@H]2[C@H](NC(=O)[C@H](N)c3ccccc3)C(=O)N2[C@H]1C(=O)O [AMPICILLIN]	5%

tested on: Klebsiella oxytoca; assay: Antimicrobial activity against extended spectrum beta-lactamase-deficient Klebsiella oxytoca assessed as percent susceptible isolates by CLSI method in presence of beta-lactamase inhibitor Sulbactam; format: functional; outline: as §2

SMILES	Activity
CC1(C)S[C@@H]2[C@H](NC(=O)[C@H](N)c3ccccc3)C(=O)N2[C@H]1C(=O)O [AMPICILLIN]	76%

tested on: Klebsiella pneumoniae; assay: Antimicrobial activity against extended spectrum beta-lactamase-deficient Klebsiella pneumoniae assessed as percent susceptible isolates by CLSI method in presence of beta-lactamase inhibitor Sulbactam; format: functional; outline: as §2

SMILES	Activity
CC1(C)S[C@@H]2[C@H](NC(=O)[C@H](N)c3ccccc3)C(=O)N2[C@H]1C(=O)O [AMPICILLIN]	76%

tested on: Klebsiella aerogenes; assay: Antimicrobial activity against Enterobacter aerogenes assessed as percent susceptible isolates by CLSI method in presence of beta-lactamase inhibitor tazobactem; format: functional; outline: as §1

SMILES	Activity
CCN1CCN(C(=O)N[C@@H](C(=O)N[C@@H]2C(=O)N3[C@@H]2SC(C)(C)[C@@H]3C(=O)O)c2ccccc2)C(=O)C1=O [PIPERACILLIN]	69%

tested on: Pseudomonas aeruginosa; assay: Antimicrobial activity against Pseudomonas aeruginosa assessed as percent susceptible isolates by CLSI method in presence of beta-lactamase inhibitor Sulbactam; format: functional, organism-based; outline: as §1

SMILES	Activity
CC1(C)S[C@@H]2[C@H](NC(=O)[C@H](N)c3ccccc3)C(=O)N2[C@H]1C(=O)O [AMPICILLIN]	inactive

tested on: Klebsiella oxytoca; assay: Antimicrobial activity against extended spectrum beta-lactamase-expressing Klebsiella oxytoca assessed as percent susceptible isolates by CLSI method in presence of beta-lactamase inhibitor tazobactem; format: functional; outline: as §2

SMILES	Activity
CCN1CCN(C(=O)N[C@@H](C(=O)N[C@@H]2C(=O)N3[C@@H]2SC(C)(C)[C@@H]3C(=O)O)c2ccccc2)C(=O)C1=O [PIPERACILLIN]	68%

tested on: Klebsiella aerogenes; assay: Antimicrobial activity against Enterobacter aerogenes assessed as percent susceptible isolates by CLSI method in presence of beta-lactamase inhibitor Sulbactam; format: functional; outline: as §1

SMILES	Activity
CC1(C)S[C@@H]2[C@H](NC(=O)[C@H](N)c3ccccc3)C(=O)N2[C@H]1C(=O)O [AMPICILLIN]	31%

tested on: Citrobacter freundii; assay: Antimicrobial activity against Citrobacter freundii assessed as percent susceptible isolates by CLSI method in presence of beta-lactamase inhibitor Sulbactam; format: functional; outline: as §1

SMILES	Activity
CC1(C)S[C@@H]2[C@H](NC(=O)[C@H](N)c3ccccc3)C(=O)N2[C@H]1C(=O)O [AMPICILLIN]	37%

tested on: Escherichia coli; assay: Antimicrobial activity against extended spectrum beta-lactamase-deficient Escherichia coli assessed as percent susceptible isolates by CLSI method in presence of beta-lactamase inhibitor Sulbactam; format: functional; outline: as §2

SMILES	Activity
CC1(C)S[C@@H]2[C@H](NC(=O)[C@H](N)c3ccccc3)C(=O)N2[C@H]1C(=O)O [AMPICILLIN]	43%

tested on: Klebsiella pneumoniae; assay: Antimicrobial activity against extended spectrum beta-lactamase-expressing Klebsiella pneumoniae assessed as percent susceptible isolates by CLSI method in presence of beta-lactamase inhibitor tazobactem; format: functional; outline: as §2

SMILES	Activity
CCN1CCN(C(=O)N[C@@H](C(=O)N[C@@H]2C(=O)N3[C@@H]2SC(C)(C)[C@@H]3C(=O)O)c2ccccc2)C(=O)C1=O [PIPERACILLIN]	57%

tested on: Escherichia coli; assay: Antimicrobial activity against extended spectrum beta-lactamase-expressing Escherichia coli assessed as percent susceptible isolates by CLSI method in presence of beta-lactamase inhibitor tazobactem; format: functional; outline: as §2

SMILES	Activity
CCN1CCN(C(=O)N[C@@H](C(=O)N[C@@H]2C(=O)N3[C@@H]2SC(C)(C)[C@@H]3C(=O)O)c2ccccc2)C(=O)C1=O [PIPERACILLIN]	83%

tested on: Escherichia coli; assay: Antimicrobial activity against extended spectrum beta-lactamase-expressing Escherichia coli assessed as percent susceptible isolates by CLSI method in presence of beta-lactamase inhibitor Sulbactam; format: functional; outline: as §2

SMILES	Activity
CC1(C)S[C@@H]2[C@H](NC(=O)[C@H](N)c3ccccc3)C(=O)N2[C@H]1C(=O)O [AMPICILLIN]	5%

tested on: Klebsiella pneumoniae; assay: Antimicrobial activity against extended spectrum beta-lactamase-expressing Klebsiella pneumoniae assessed as percent susceptible isolates by CLSI method in presence of beta-lactamase inhibitor Sulbactam; format: functional; outline: as §2

SMILES	Activity
CC1(C)S[C@@H]2[C@H](NC(=O)[C@H](N)c3ccccc3)C(=O)N2[C@H]1C(=O)O [AMPICILLIN]	6%

tested on: Proteus mirabilis; assay: Antimicrobial activity against Proteus mirabilis assessed as percent susceptible isolates by CLSI method in presence of beta-lactamase inhibitor tazobactem; format: functional; outline: as §1

SMILES	Activity
CCN1CCN(C(=O)N[C@@H](C(=O)N[C@@H]2C(=O)N3[C@@H]2SC(C)(C)[C@@H]3C(=O)O)c2ccccc2)C(=O)C1=O [PIPERACILLIN]	97%

tested on: Enterobacter cloacae; assay: Antimicrobial activity against Enterobacter cloacae assessed as percent susceptible isolates by CLSI method in presence of beta-lactamase inhibitor Sulbactam; format: functional; outline: as §1

SMILES	Activity
CC1(C)S[C@@H]2[C@H](NC(=O)[C@H](N)c3ccccc3)C(=O)N2[C@H]1C(=O)O [AMPICILLIN]	17%

tested on: Klebsiella oxytoca; assay: Antimicrobial activity against extended spectrum beta-lactamase-deficient Klebsiella oxytoca assessed as percent susceptible isolates by CLSI method in presence of beta-lactamase inhibitor tazobactem; format: functional; outline: as §2

SMILES	Activity
CCN1CCN(C(=O)N[C@@H](C(=O)N[C@@H]2C(=O)N3[C@@H]2SC(C)(C)[C@@H]3C(=O)O)c2ccccc2)C(=O)C1=O [PIPERACILLIN]	100%

tested on: Klebsiella pneumoniae; assay: Antimicrobial activity against extended spectrum beta-lactamase-deficient Klebsiella pneumoniae assessed as percent susceptible isolates by CLSI method in presence of beta-lactamase inhibitor tazobactem; format: functional; outline: as §2

SMILES	Activity
CCN1CCN(C(=O)N[C@@H](C(=O)N[C@@H]2C(=O)N3[C@@H]2SC(C)(C)[C@@H]3C(=O)O)c2ccccc2)C(=O)C1=O [PIPERACILLIN]	94%

tested on: Escherichia coli; assay: Antimicrobial activity against extended spectrum beta-lactamase-deficient Escherichia coli assessed as percent susceptible isolates by CLSI method in presence of beta-lactamase inhibitor tazobactem; format: functional; outline: as §2

SMILES	Activity
CCN1CCN(C(=O)N[C@@H](C(=O)N[C@@H]2C(=O)N3[C@@H]2SC(C)(C)[C@@H]3C(=O)O)c2ccccc2)C(=O)C1=O [PIPERACILLIN]	94%

tested on: Citrobacter freundii; assay: Antimicrobial activity against Citrobacter freundii assessed as percent susceptible isolates by CLSI method in presence of beta-lactamase inhibitor tazobactem; format: functional; outline: as §1

SMILES	Activity
CCN1CCN(C(=O)N[C@@H](C(=O)N[C@@H]2C(=O)N3[C@@H]2SC(C)(C)[C@@H]3C(=O)O)c2ccccc2)C(=O)C1=O [PIPERACILLIN]	71%
